{"data": "Published values pooled from the literature", "target": "Ephrin type-A receptor 2 (EPHA2, Homo sapiens, UniProt P29317)", "note": "Each line is one published result; the experiments were not run side by side."}
{"Structure (SMILES)": "CS(=O)(=O)c1cc(C2(NC(=O)c3cncc4c3cnn4-c3ccc(F)cc3)CC2)ccn1", "observed": "cell-free assay", "method": "competition with immobilised ligand", "concentration": "1 µM", "remaining binding [%]": 100}
{"Structure (SMILES)": "COc1ccnn2ncc(-c3ccnc(N(C)C)n3)c12", "observed": "binding", "concentration": "1 µM", "remaining binding [%]": 100}
{"Structure (SMILES)": "O=C(NCCCN1CCOCC1)c1ccc(Nc2ncc(Cl)c(-c3ccc(Cl)s3)n2)cc1", "observed": "binding", "method": "competition with immobilised ligand", "concentration": "1 µM", "remaining binding [%]": 100}
{"Structure (SMILES)": "CN(C)c1nccc(-c2cnn3ncccc23)n1", "observed": "binding", "concentration": "1 µM", "remaining binding [%]": 85}
{"Structure (SMILES)": "N#Cc1ccccc1CSc1nnc2c(n1)[nH]c1ccccc12", "observed": "binding", "method": "competition with immobilised ligand", "concentration": "10 µM", "remaining binding [%]": 87}
{"Structure (SMILES)": "Cc1cc(C)c(-n2ccn3nc(-c4cccnc4)cc23)cc1NC(=O)c1cc(C#N)cc(S(F)(F)(F)(F)F)c1", "observed": "cell-free assay", "method": "competition with immobilised ligand", "concentration": "0.1 µM", "remaining binding [%]": 79.6}
{"Structure (SMILES)": "O=C(Nc1c[nH]nc1C(=O)NC1CCNCC1)c1cc(F)cc(F)c1", "observed": "binding", "method": "competition with immobilised ligand", "concentration": "1 µM", "remaining binding [%]": 100}
{"Structure (SMILES)": "CCC(=N\\O)/C(C)=C/c1ccc(F)cc1", "observed": "cell-free assay", "method": "competition with immobilised ligand", "concentration": "1 µM", "remaining binding [%]": 84}
{"Structure (SMILES)": "O=C(c1ccc(Nc2nccc(-c3cc4ccccc4s3)n2)cc1)N1CCC(N2CCCC2)CC1", "observed": "binding", "method": "competition with immobilised ligand", "concentration": "1 µM", "remaining binding [%]": 65}
{"Structure (SMILES)": "NS(=O)(=O)c1cc(NC(=O)Cc2ccccc2)ccc1Oc1cccc(Cl)c1", "observed": "cell-free assay", "method": "competition with immobilised ligand", "concentration": "1 µM", "remaining binding [%]": 91}
{"Structure (SMILES)": "CN(CCCC(F)(F)F)c1nccc(-c2cnn3ncccc23)n1", "observed": "binding", "concentration": "1 µM", "remaining binding [%]": 82}
{"Structure (SMILES)": "CO[C@@H](C)c1c(Nc2ccc([C@H](N(C)C(=O)C3CCS(=O)(=O)CC3)C(F)(F)F)cc2)cnc2cc(Cl)nn12", "observed": "cell-free assay", "method": "competition with immobilised ligand", "concentration": "1 µM", "remaining binding [%]": 100}
{"Structure (SMILES)": "Nc1ncc2c(n1)-c1c([nH]c3ccc(C#CC4CC4)cc13)CCCC2", "observed": "binding", "method": "competition with immobilised ligand", "concentration": "1 µM", "remaining binding [%]": 100}
{"Structure (SMILES)": "Cc1nc(C2CCN(C(=O)c3ccc(OC(F)(F)F)cc3N)CC2)c2ncc(N3CCN(C)CC3)cc2n1", "observed": "cell-free assay", "method": "competition with immobilised ligand", "concentration": "1 µM", "remaining binding [%]": 100}
{"Structure (SMILES)": "CN(c1nccc(-c2cnn3ncccc23)n1)C1CC1", "observed": "binding", "concentration": "1 µM", "remaining binding [%]": 99}
{"Structure (SMILES)": "CNC(=O)[C@@H]1CC[C@@H](n2c(-c3ccc4cnccc4c3)nc3ccc(C(=O)NCc4cccc(C(N)=O)c4)cc32)C1", "observed": "binding", "method": "competition with immobilised ligand", "concentration": "1 µM", "remaining binding [%]": 98}
{"Structure (SMILES)": "C[C@H]1CCN(c2nccc(-c3cnn4ncccc34)n2)C1", "observed": "binding", "concentration": "1 µM", "remaining binding [%]": 100}
{"Structure (SMILES)": "COc1cnc(Nc2cccc(S(N)(=O)=O)c2)nc1N1CCN(c2ccccc2)C(=O)C1", "observed": "binding", "method": "competition with immobilised ligand", "concentration": "1 µM", "remaining binding [%]": 99}
{"Structure (SMILES)": "O=C(NCCCN1CCOCC1)c1ccc(Nc2nccc(-c3cc4ccccc4s3)n2)cc1", "observed": "binding", "method": "competition with immobilised ligand", "concentration": "1 µM", "remaining binding [%]": 72}
{"Structure (SMILES)": "CC(C)(C)c1ccc(-c2nc(CBr)nn2-c2cccc(O)c2)cc1", "observed": "cell-free assay", "method": "competition with immobilised ligand", "concentration": "10 µM", "remaining binding [%]": 89}
{"Structure (SMILES)": "C[C@@H]1CN(c2cc(-c3n[nH]c4ccc(OC5(C)CC5)cc34)ncn2)C[C@H](C)O1", "observed": "cell-free assay", "method": "competition with immobilised ligand", "concentration": "0.1 µM", "remaining binding [%]": 72}
{"Structure (SMILES)": "CN(C)c1nccc(-c2cnc3ncccn23)n1", "observed": "binding", "concentration": "1 µM", "remaining binding [%]": 100}
{"Structure (SMILES)": "C[C@@H]1CN(c2ccc3ncc(-c4ccc5[nH]nc(C6CC6)c5c4)n3n2)C[C@H](C)O1", "observed": "binding", "method": "competition with immobilised ligand", "concentration": "0.5 µM", "remaining binding [%]": 100}
{"Structure (SMILES)": "N[C@@H]1CCN(c2nccc(-c3cnn4ncccc34)n2)C1", "observed": "binding", "concentration": "1 µM", "remaining binding [%]": 100}
{"Structure (SMILES)": "C=CC(=O)N1CCC(C(=O)NCC(=O)N2CCN(c3nc(-c4cnc(N)nc4C(F)F)nc(N4CCOCC4)n3)CC2)CC1", "observed": "binding", "method": "competition with immobilised ligand", "concentration": "1 µM", "remaining binding [%]": 95}
